SMILES strings stand for the structures. pIC50: −log10 of the molar value.

Experiment [1] concerns PBMC. In words: Antiproliferative activity against human PBMC cells after 72 hrs by MTT assay. Type of experiment: cell-based. Summed up: (§1)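 Cells seeded and pre-incubated 24 h at 37 °C, 5% CO2, then exposed to compounds for 72 h. MTT (5 mg/mL stock) added for 4 h, formazan dissolved in DMSO for 10 min at room temperature, absorbance read at 570 nm. 0.1% DMSO as negative and 5-FU as positive reference. IC50 derived from inhibition ratios; mean ± SD of three independent experiments.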

In experiment [2] the test system is HL-60. In words: Antiproliferative activity against human HL60 cells after 72 hrs by MTT assay. Particulars: HL-60, 72 h. Type of experiment: functional, cell-based. Summed up: as §1
The subject of experiment [3] is SGC-7901. In words: Antiproliferative activity against human SGC7901 cells after 72 hrs by MTT assay. Type of experiment: functional, cell-based. To be noted: SGC-7901, 72 h. Summed up:
as §1

Experiment [4] has as its system Caco-2. Nature of the experiment: Antiproliferative activity against human Caco2 cells after 72 hrs by MTT assay. The experiment is classed as functional, cell-based. To be noted: Caco-2, 72 h. Summed up:
as §1

In experiment [5] the test system is Bel-7402. Nature of the experiment: Antiproliferative activity against human Bel7402 cells after 72 hrs by MTT assay. The experiment is classed as functional, cell-based. To be noted: Bel-7402, 72 h. Summed up: as §1
Experiment [6] has as its system MCF7. Nature of the experiment: Antiproliferative activity against human MCF7 cells after 72 hrs by MTT assay. Type of experiment: functional, cell-based. Particulars: MCF7, 72 h. Summed up:
as §1

`CN1c2ccccc2C(=O)N2CCc3c(n(CCCC(=O)OCCCOc4ccc(-c5cc(=S)ss5)cc4)c4ccccc34)C21` (stereo not drawn): the pIC50 in experiment [1] was below 4.00; in experiment [2], 5.98; in experiment [3] it was below 4.30; in experiment [4] it was 5.55; in experiment [5], below 4.30; in experiment [6], below 4.30.
Take `CN1c2ccccc2C(=O)N2CCc3c(n(CC(=O)OCCOc4ccc(-c5cc(=S)ss5)cc4)c4ccccc34)C21` (stereo not drawn): the negative logarithm of the IC50 (pIC50) in experiment [1] is below 4.00; in experiment [2] it was 5.72; in experiment [3], 4.48; in experiment [4], 5.20; in experiment [5], 4.57; in experiment [6], 4.42.
As for `CN1c2ccccc2C(=O)N2CCc3c(n(CCCC(=O)Oc4ccc(-c5cc(=S)ss5)cc4)c4ccccc34)C21` (stereo not drawn), the pIC50 in experiment [1] is below 4.00; in experiment [2], 4.85; in experiment [3], below 4.30; in experiment [4], 5.39; in experiment [5] it was below 4.30; in experiment [6], below 4.30.
As to `CN1c2ccccc2C(=O)N2CCc3c(n(CC(=O)OCCCOc4ccc(-c5cc(=S)ss5)cc4)c4ccccc34)C21` (stereo not drawn), the pIC50 is below 4.00 in experiment [1]; 5.56 in experiment [2]; 4.61 in experiment [3]; 5.29 in experiment [4]; 4.47 in experiment [5]; 4.56 in experiment [6].
As for `CN1c2ccccc2C(=O)N2CCc3c(n(CC(=O)Oc4ccc(-c5cc(=S)ss5)cc4)c4ccccc34)C21` (stereo not drawn), the pIC50 is below 4.00 in experiment [1]; below 4.30 in experiment [2]; 4.57 in experiment [3]; 4.64 in experiment [4]; 4.59 in experiment [5]; 4.32 in experiment [6].
For `CN1c2ccccc2C(=O)N2CCc3c([nH]c4ccccc34)C21` (stereo not drawn), the negative logarithm of the IC50 (pIC50) in experiment [1] is 4.68; in experiment [2], 5.87; in experiment [3] it was 5.16; in experiment [4] it was 5.56; in experiment [5] it was 5.92; in experiment [6], 4.54.
On to `CN1c2ccccc2C(=O)N2CCc3c(n(CCCCC(=O)OCCOc4ccc(-c5cc(=S)ss5)cc4)c4ccccc34)C21` (stereo not drawn), for which the pIC50 in experiment [1] was below 4.00; in experiment [2] it was 5.68; in experiment [3], 4.36; in experiment [4] it was 5.37; in experiment [5], 4.38; in experiment [6], 4.53.
Turning to `CN1c2ccccc2C(=O)N2CCc3c(n(CCCOC(=O)CCCCC4CCSS4)c4ccccc34)C21` (stereo not drawn), the pIC50 was below 4.00 in experiment [1]; 5.68 in experiment [2]; below 4.30 in experiment [3]; 5.55 in experiment [4]; below 4.30 in experiment [5]; 4.40 in experiment [6].
On to `CN1c2ccccc2C(=O)N2CCc3c(n(CCCC(=O)OCCCCOc4ccc(-c5cc(=S)ss5)cc4)c4ccccc34)C21` (stereo not drawn), for which the pIC50 in experiment [1] was below 4.00; in experiment [2], 6.15; in experiment [3], below 4.30; in experiment [4], 5.41; in experiment [5] it was 4.35; in experiment [6] it was 4.54.
`CN1c2ccccc2C(=O)N2CCc3c(n(CCCCC(=O)Oc4ccc(-c5cc(=S)ss5)cc4)c4ccccc34)C21` (stereo not drawn): the negative-log IC50 (pIC50) in experiment [1] was below 4.00; in experiment [2], below 4.30; in experiment [3] it was 4.52; in experiment [4], 4.42; in experiment [5] it was below 4.30; in experiment [6], 4.31.
Take `CN1c2ccccc2C(=O)N2CCc3c(n(CCOC(=O)CCCCC4CCSS4)c4ccccc34)C21` (stereo not drawn): the negative-log IC50 (pIC50) in experiment [1] is below 4.00; in experiment [2], 6.01; in experiment [3] it was below 4.30; in experiment [4] it was 5.50; in experiment [5], 4.69; in experiment [6] it was 5.02.
Regarding `CN1c2ccccc2C(=O)N2CCc3c(n(CCCC(=O)OCCOc4ccc(-c5cc(=S)ss5)cc4)c4ccccc34)C21` (stereo not drawn), the pIC50 is below 4.00 in experiment [1]; 5.99 in experiment [2]; 4.32 in experiment [3]; 5.38 in experiment [4]; 4.34 in experiment [5]; 4.40 in experiment [6].
For `O=C(O)CCCCC1CCSS1` (stereo not drawn) [LIPOIC ACID, ALPHA], the negative logarithm of the IC50 (pIC50) is below 4.00 in experiment [1]; 4.79 in experiment [2]; below 4.30 in experiment [3]; 4.85 in experiment [4]; below 4.30 in experiment [5]; below 4.30 in experiment [6].
For `CN1c2ccccc2C(=O)N2CCc3c(n(CCCCCCOC(=O)CCCCC4CCSS4)c4ccccc34)C21` (stereo not drawn), the negative-log IC50 (pIC50) in experiment [1] is below 4.00; in experiment [2] it was 5.46; in experiment [3], 4.45; in experiment [4] it was 5.31; in experiment [5], 4.66; in experiment [6], 4.55.
Turning to `CN1c2ccccc2C(=O)N2CCc3c(n(CC(=O)OCCCCOc4ccc(-c5cc(=S)ss5)cc4)c4ccccc34)C21` (stereo not drawn), the negative logarithm of the IC50 (pIC50) in experiment [1] is below 4.00; in experiment [2], 6.08; in experiment [3] it was below 4.30; in experiment [4], 5.36; in experiment [5], below 4.30; in experiment [6], below 4.30.
Regarding `Oc1ccc(-c2cc(=S)ss2)cc1`, the negative logarithm of the IC50 (pIC50) in experiment [1] is below 4.00; in experiment [2], 4.59; in experiment [3] it was below 4.30; in experiment [4], 4.45; in experiment [5] it was below 4.30; in experiment [6] it was below 4.30.
As for `CN1c2ccccc2C(=O)N2CCc3c(n(CCCOCCCOC(=O)CCCCC4CCSS4)c4ccccc34)C21` (stereo not drawn), the pIC50 is below 4.00 in experiment [1]; 5.03 in experiment [2]; 4.51 in experiment [3]; 5.29 in experiment [4]; below 4.30 in experiment [5]; 4.65 in experiment [6].
On to `CN1c2ccccc2C(=O)N2CCc3c(n(CCCCC(=O)OCCCOc4ccc(-c5cc(=S)ss5)cc4)c4ccccc34)C21` (stereo not drawn), for which the pIC50 in experiment [1] is below 4.00; in experiment [2] it was 6.00; in experiment [3], below 4.30; in experiment [4], 5.52; in experiment [5] it was 4.52; in experiment [6], below 4.30.
Turning to `O=c1[nH]cc(F)c(=O)[nH]1` [FLUOROURACIL], the pIC50 in experiment [2] was 5.46; in experiment [3], 4.70; in experiment [4] it was 4.41; in experiment [5], 4.72; in experiment [6] it was 4.57.

The record behind these values is ChEMBL document CHEMBL4152203, “Antiproliferative hydrogen sulfide releasing evodiamine derivatives and their apoptosis inducing properties” (Eur J Med Chem, 2018).
